Results taken from ChEMBL document CHEMBL3351997, “Synthesis of novel tylophorine derivatives and evaluation of their anti-inflammatory activity” (ACS Med Chem Lett, 2014).

Tests used:
T-cell [1] = assay: Induction of Foxp3 expression in B6 Foxp3-GFP mouse CD4-positive T cells assessed as increase in iTregs at 1 uM after 3 days by flow cytometry; assay type: functional
Method in brief: (§1)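 Naive CD4+ T cells were sorted from B6 Foxp3-GFP reporter mice and cultured with compound plus TGF-β (5 ng/mL) for 3 days. Harvested cells were read by flow cytometry as the percentage of GFP+ (Foxp3+) iTregs. Values are mean ± SD of at least three independent experiments, each run in duplicate.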

RAW264.7 [2] = assay: Antiinflammatory activity against mouse RAW264.7 cells assessed as inhibition of LPS-induced TNFalpha production after 6 hrs by ELISA; assay type: functional, cell-based; conditions: RAW264.7, 6 h
[3] = Antiinflammatory activity against BALB/c mouse splenocytes assessed as inhibition of LPS-induced TNFalpha production after 4 hrs by ELISA; assay type: functional, cell-based; conditions: Splenocyte
Method in brief: (§2)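 Splenocytes from BALB/c mice were cultured with LPS (100 ng/mL) plus compound for 4 h or 24 h. TNF-α in the supernatants was measured by ELISA. Values are mean ± SD of at least three independent experiments, each run in duplicate.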

[4] = Antiinflammatory activity against BALB/c mouse splenocytes assessed as inhibition of LPS-induced TNFalpha production after 24 hrs by ELISA; assay type: functional, cell-based; conditions: Splenocyte; method in brief: as §2
RAW264.7 [5] = assay: Cytotoxicity against mouse RAW264.7 cells after 48 hrs by MTT assay; assay type: cell-based; conditions: RAW264.7, 48 h
Method in brief: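 Raw 264.7 murine macrophages were cultured with a range of compound concentrations for 48 h, with vehicle-treated cells as control. The 50% cytotoxic concentration (CC50) was determined, with values representative of three experiments.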

T-cell [6] = assay: Inhibition of Foxp3 expression in B6 Foxp3-GFP mouse CD4-positive T cells assessed as iTregs at 100 nM after 3 days by flow cytometry; assay type: functional; conditions: for inhibition at 0.1 µM: Mus musculus, T-cell, 72 h; method in brief: as §1
T-cell [7] = assay: Induction of Foxp3 expression in B6 Foxp3-GFP mouse CD4-positive T cells assessed as increase in iTregs at 100 nM after 3 days by flow cytometry; assay type: functional; method in brief: as §1
T-cell [8] = assay: Induction of Foxp3 expression in B6 Foxp3-GFP mouse CD4-positive T cells at 100 nM after 3 days by flow cytometry in presence of 5 ng/ml TGF-beta (reference value: 37.15 %); assay type: functional; method in brief: as §1
RAW264.7 [9] = assay: Cytotoxicity against mouse RAW264.7 cells assessed as cell death at 1 uM after 48 hrs by MTT assay; assay type: cell-based; conditions: raw264.7, 48 h
[10] = Solubility of the compound in DMSO; assay type: physicochemical
[11] = Solubility of the compound in water; assay type: physicochemical; conditions: buffer
T-cell [12] = assay: Induction of Foxp3 expression in B6 Foxp3-GFP mouse CD4-positive T cells at 1 nM after 3 days by flow cytometry in presence of 5 ng/ml TGF-beta; assay type: functional; method in brief: as §1
T-cell [13] = assay: Induction of Foxp3 expression in B6 Foxp3-GFP mouse CD4-positive T cells at 1 nM after 3 days by flow cytometry in presence of 5 ng/ml TGF-beta (reference value: 37.15 %); assay type: functional; method in brief: as §1
T-cell [14] = assay: Induction of Foxp3 expression in B6 Foxp3-GFP mouse CD4-positive T cells at 10 nM after 3 days by flow cytometry in presence of 5 ng/ml TGF-beta (reference value: 37.15 %); assay type: functional; method in brief: as §1
T-cell [15] = assay: Induction of Foxp3 expression in B6 Foxp3-GFP mouse CD4-positive T cells at 1 uM after 3 days by flow cytometry in presence of 5 ng/ml TGF-beta (reference value: 37.15 %); assay type: functional; method in brief: as §1

Row | SMILES | Activity (T-cell [1]) | IC50 (RAW264.7 [2]) | IC50 [3] | IC50 [4] | IC50 (RAW264.7 [5]) | other results
1 | COc1cc2cc(CN3CCC[C@H]3CO)c3cc(OC)c(OC)cc3c2cc1OC | 0.2% | 307 µM | 265 µM | 304 µM | 422 µM | 
2 | COc1cc2c3c(c4cc(OC)c(OC)cc4c2cc1OC)CN1CCCC1C3 (racemic) [(+/-)-TYLOPHORINE] |  |  |  |  |  | inhibition (INH) (T-cell [6]): 34%
3 | COc1cc2c3c(c4cc(OC)c(OC)cc4c2cc1OC)CN1CCCC1C3.Nc1ccc(S(=O)(=O)O)cc1 (centres undefined) [TYLOPHORINE P-AMINOBENZENESULFONIC ACID SALT] |  | 0.248 µM | 0.215 µM | 0.193 µM | 0.175 µM | inhibition at 0.1 µM (T-cell [6]): 3%
4 | COc1cc2c3c(c4cc(OC)c(OC)cc4c2cc1OC)[C@H](O)[C@@H]1CCCN1C3 |  | 0.036 µM | 0.02 µM | 0.097 µM | 0.053 µM | Activity (T-cell [7]): 39%; Activity (T-cell [8]): 40%; Activity (RAW264.7 [9]): Toxic; solubility [10]: soluble
5 | COc1cc2cc(C(=O)NCCCCCCO)c3cc(OC)c(OC)cc3c2cc1OC | 7% | 236 µM | 251 µM | 317 µM | 305 µM | 
6 | COc1cc2cc(CN3CCC[C@H]3C(=O)O)c3cc(OC)c(OC)cc3c2cc1OC | 2% | 200 µM | 234 µM | 231 µM | 418 µM | 
7 | COc1cc2c3c(c4cc(OC)c(OC)cc4c2cc1OC)CN1CCCC1C3.I (centres undefined) [TYLOPHORINE HYDROIODIDE] |  |  |  |  |  | inhibition (INH) (T-cell [6]): 12%
8 | COc1cc(/C=C/C(=O)O)ccc1O.COc1cc2c3c(c4cc(OC)c(OC)cc4c2cc1OC)CN1CCCC1C3 (centres undefined) |  | 0.135 µM | 0.213 µM | 0.329 µM | 0.093 µM | Activity (T-cell [7]): 0.8%
9 | COc1cc2c3c(c4cc(OC)c(OC)cc4c2cc1OC)CN1CCCC1C3.O=C(O)c1ccccc1O (centres undefined) [TYLOPHORINE SALICYLIC ACID SALT] |  |  |  |  |  | inhibition (INH) (T-cell [6]): 4%
10 | CC1(C)C2CC[C@]1(S(=O)(=O)O)C(=O)C2.COc1cc2c3c(c4cc(OC)c(OC)cc4c2cc1OC)CN1CCCC1C3 (centres undefined) |  | 0.027 µM | 0.03 µM | 0.338 µM | 0.033 µM | inhibition at 0.1 µM (T-cell [6]): 2%
11 | COc1cc2c3c(c4cc(OC)c(OC)cc4c2cc1OC)CN1CCCC1C3.O=C(O)CC(O)C(=O)O (centres undefined) [TYLOPHORINE 2-HYDROXYSUCCINIC ACID SALT] |  |  |  |  |  | solubility [11]: soluble
12 | COC(=O)[C@@H]1CCCN1Cc1cc2cc(OC)c(OC)cc2c2cc(OC)c(OC)cc12 | 19% | 216 µM | 153 µM | 275 µM | 469 µM | 
13 | COC(=O)CCCCCNCc1cc2cc(OC)c(OC)cc2c2cc(OC)c(OC)cc12 | 47% | 227 µM | 115 µM | 213 µM | 515 µM | 
14 | COc1cc2cc(CN3CCCCC3C(=O)O)c3cc(OC)c(OC)cc3c2cc1OC (centres undefined) | 0.7% | 354 µM | 292 µM | 389 µM | 357 µM | 
15 | COc1cc2c3c(c4cc(OC)c(OC)cc4c2cc1OC)CN1CCCC1C3.O=C(O)c1cc(S(=O)(=O)O)ccc1O (centres undefined) |  | 0.283 µM | 0.21 µM | 0.16 µM | 0.16 µM | Activity (T-cell [7]): 29%
16 | COc1cc2c3c(c4cc(OC)c(OC)cc4c2cc1OC)CN1CCCC1C3.O=C(O)c1ccc(O)cc1 (centres undefined) [TYLOPHORINE P-HYDROXYBENZOIC ACID SALT] |  | 0.511 µM | 0.76 µM | 0.972 µM | 0.651 µM | inhibition at 0.1 µM (T-cell [6]): 5%
17 | COc1cc2c3c(c4cc(OC)c(OC)cc4c2cc1OC)CN1CCCC1C3.O=C(O)c1ccccc1 (centres undefined) [TYLOPHORINE BENZOIC ACID SALT] |  |  |  |  |  | inhibition (INH) (T-cell [6]): 1%
18 | COC(=O)CCCCCNC(=O)c1cc2cc(OC)c(OC)cc2c2cc(OC)c(OC)cc12 | 16% | 241 µM | 156 µM | 257 µM | 423 µM | 
19 | COc1cc2c3c(c4cc(OC)c(OC)cc4c2cc1OC)[C@@H](O)[C@H]1CCCN1C3 |  | 0.238 µM | 0.133 µM | 0.783 µM | 0.242 µM | Activity (T-cell [7]): 12%
20 | COc1cc2cc(CN3CCCCC3CO)c3cc(OC)c(OC)cc3c2cc1OC (centres undefined) | 41% | 41 µM | 38 µM | 92 µM | 513 µM | Activity (T-cell [12]): 100%; Activity (T-cell [13]): 40.42%; Activity (T-cell [14]): 41.25%; Activity (T-cell [8]): 51.92%; Activity (T-cell [15]): 73.94%
21 | COc1cc2c3c(c4cc(OC)c(OC)cc4c2cc1OC)[C@@H](O)[C@@H]1CCCN1C3 |  | 0.35 µM | 0.37 µM | 1.29 µM | 1.06 µM | Activity (T-cell [7]): 29%
22 | COC(=O)[C@@H]1CCCN1C(=O)c1cc2cc(OC)c(OC)cc2c2cc(OC)c(OC)cc12 | 5% | 217 µM | 211 µM | 363 µM | 320 µM | 
23 | COc1cc2c3c(c4cc(OC)c(OC)cc4c2cc1OC)[C@H](O)[C@H]1CCCN1C3 |  | 0.817 µM | 0.61 µM | 0.965 µM | 1.16 µM | Activity (T-cell [7]): 5%
24 | COc1cc2c3c(c4cc(OC)c(OC)cc4c2cc1OC)CN1CCC[C@H]1C3 [(S)-TYLOPHORINE] |  |  |  |  |  | inhibition at 0.1 µM (T-cell [6]): 44%
25 | COc1cc2cc(CN3CCC(O)CC3)c3cc(OC)c(OC)cc3c2cc1OC | 5% | 231 µM | 265 µM | 273 µM | 132 µM | 
26 | COC(=O)C1CCCCN1C(=O)c1cc2cc(OC)c(OC)cc2c2cc(OC)c(OC)cc12 (centres undefined) | 7% | 227 µM | 301 µM | 329 µM | 116 µM | 
